Mdm2-MdmX inh: inhibitors of human Mdm2-MdmX association, primary screen, cell-based, luminescence, split luciferase, SaOS-2, uHTS; inhibition, % at 8 µM; AID 485346, 2010; SaOS-2 split-luciferase Mdm2/MdmX complementation; actives 3% (n = 330,000); Protein Mdm4 (Homo sapiens) + E3 ubiquitin-protein ligase Mdm2 (Homo sapiens), …;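 active = inhibition of at least 50% at 8 µM in the primary screen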
Beta apoptosis: inhibitors of cytokine-induced beta cell apoptosis, primary screen, luminescence; INS-1E cytokine-induced death, ATP luminescence, 48 h; percent of positive-control rescue, neutral wells zero; protection from apoptosis, % (test concentration not listed); actives 0.8% (n = 300,000); AID 435005, 2010;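 active = Every replicate reaches about 75%, or at least half do and their mean reaches it too, limit read from the data; inconclusive = At least half of replicates reach the limit but their mean does not; inactive = Under half of replicates reach the limit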;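 also: 0% = cytokine-treated negative control wells and 100% = positive control rescue; higher means more ATP so stronger rescue from cytokine killing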
Calb FLC: C. albicans growth inhibition with fluconazole, primary screen, CaCi-2 strain, Alamar Blue fluorescence; C. albicans CaCi-2 (fluconazole-resistant clinical isolate) + fluconazole, 48 h; growth inhibition, % (no concentration beside the values); actives 0.57% (n = 300,000);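 active = growth inhibition above about 58% in most replicates, limit read from the data, passing the limit was not always enough; inconclusive = exactly half the replicates above a set limit; inactive = most replicates below a set limit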;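 also: all wells also contain fluconazole at 8 µg/ml as a sub-toxic cotreatment; 0% = median of DMSO wells and 100% = median of geldanamycin control wells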
CSC inhib: cancer stem cell viability inhibitors, primary screen, luminescence; cancer stem cell-like cells viability; actives 1.1% (n = 300,000); AID 2717, 2010; inhibition, % at 7.5 µM; in the data active = inhibition above about 75%; inconclusive = no clear call, values can overlap the other calls; tested in HMLE shEcad cells
T cruzi inh: inhibitors of intracellular T. cruzi growth, primary screen, luminescence, NIH3T3 host cells; T. cruzi beta-gal in NIH3T3, 90 h; inhibition, % (concentration not given with the values); actives 1.4% (n = 300,000);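 active = mean inhibition across valid replicates above about 55%, limit read from the data; inconclusive = mean below that limit but half or more replicates reach it; inactive = mean below it, under half of replicates reach it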;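 also: signal also drops with host cell toxicity which is not excluded here; 0% = plate median of DMSO wells and 100% = zero luminescence signal; higher percent means less beta-gal luminescence so fewer parasites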
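System: NIH/3T3 fibroblasts plus reporter T. cruzi. Medium: DMEM plus 2% FBS. Probe or stimulus: 5000 reporter trypomastigotes per well. Compound: single 50 nL compound addition per well in DMSO. Incubation: co-culture of at least 90 h after 3 h attachment. Detection: GalScreen β-gal luminescence, detergent lysis, 60 min. Evaluation: parasite load inhibition, %.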
SKKanGAS inh: S. pyogenes SKKanGAS growth inhibitors in kanamycin, primary screen, streptokinase expression inhibitor project, SKKanGAS strain, BacTiter-Glo luminescence; actives 1.3% (n = 300,000); 6 h; inhibition, % at 7.5 µM; AID 1662, 2009;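 active = mean replicate score, as percent of positive control median, at least 50; inconclusive = mean below 50 but one replicate at or above 50; inactive = mean and every replicate below 50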;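 also: strain carries kanamycin resistance gene driven by streptokinase promoter and grows in 40 µg/ml kanamycin; loss of luminescence reflects streptokinase promoter inhibition or plain growth inhibition; 0% = median of DMSO wells and 100% = positive control at its reference dose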
Active calls of the source: *; ? = inconclusive; nt = no result given. Hits are enriched below; roughly 5.7% of the tested compounds scored in any of these assays.

SMILES | Mdm2-MdmX inh | Beta apoptosis | Calb FLC | CSC inhib | T cruzi inh | SKKanGAS inh
O=[N+]([O-])c1cc(S(=O)(=O)NCCN2CCOCC2)ccc1Cl | 16 | -11 | -5 | -7 | 0 | 5
CCOC(=O)c1cc(-c2cccs2)nc2c1c(C)nn2-c1ccccn1 | 36 | 65 | 0 | 104* | 7 | 58*
CCOC(=O)C(=O)NNc1ccc(C)cc1 | -7 | -8 | 10 | 102* | ? | -2
COCCn1c(=NC(=O)c2cc(-c3cccs3)nc3ccccc23)sc2cc(S(N)(=O)=O)ccc21 | 41 | 12 | -5 | 71 | 67* | 37
Cc1nonc1CC(=O)NC1CCCc2c1cnn2-c1ccc(F)cc1F (stereo not given) | 17 | nt | -5 | nt | -2 | -6
CCOC(=O)CC1C(=O)NCCN1C(=O)c1c(Cl)cccc1Cl (stereo not given) | 6 | nt | 92* | nt | -4 | -3
O=C(N=C1N=C2C=CC(Br)=CN2Cc2ccccc21)c1ccc([N+](=O)[O-])cc1[N+](=O)[O-] | -103 | -1 | -1 | 0 | 57* | 9
COc1ccc(OC)c(NC(=O)CN2C(=O)NC(C)(c3ccc4c(c3)OCCO4)C2=O)c1 (stereo not given) | 8 | -3 | nt | nt | nt | nt
O=C(CN1CCC(NC(=O)Nc2ccc(F)cc2)CC1)Nc1ccccc1[N+](=O)[O-] | -1 | 2 | 15 | 2 | 18 | 1
O=C(Nc1cnn(Cc2c(Cl)cccc2Cl)c1)C(c1ccccc1)c1ccccc1 | -10 | 20 | -2 | 18 | 55* | 5
N#Cc1c(N2CCCC2)nc(N)c2c(N)nc(N3CCCC3)cc12 | 22 | 80* | 43 | nt | 19 | 5
C/C=C/c1ccc(OCC(O)CNCCc2ccc(OC)cc2)c(OC)c1 (stereo not given) | 16 | 7 | -12 | 6 | 26 | 3
COC(=O)N=Nc1c(O)n(Cc2ccccc2)c2ccccc12 | 17 | -7 | -10 | -1 | 5 | 2
CCOC(=O)Nc1ccc2c(c1)N(C(=O)CN1CCN(CCO)CC1)c1ccccc1CC2 | 31 | nt | -3 | -5 | -6 | 3
COc1ccccc1C(CNC(=O)c1ccc(OCc2c(C)noc2C)cc1)N1CCCC1 (stereo not given) | 4 | -1 | nt | -1 | nt | nt
NNC(=O)c1cc(O)c(O)c(O)c1 | 26 | -8 | 95* | 9 | 18 | -3
CCOc1ccc(OCCOCCN2CCc3ccccc3C2)cc1 | 35 | -1 | -31 | 31 | 77* | -4
CC1CN(S(=O)(=O)c2csc(C(=O)Nc3ccccc3)c2)CC(C)O1 (stereo not given) | 21 | 0 | 7 | -6 | 0 | -3
O=C(Nc1ccc2nc(-c3ccccc3)[nH]c2c1)c1ccco1 | -110 | nt | -43 | -9 | 11 | -7
Cc1c(CCC(=O)O)c(=O)oc2cc3occ(-c4ccc(Cl)cc4)c3cc12 | 31 | 10 | 28 | -5 | 2 | 63*
CCO[C@@H]1OC(C(=O)NCc2nc3ccccc3[nH]2)=C[C@H](C2CC2)[C@H]1CCCO | 32 | -1 | -3 | 36 | 2 | 3
O=C(NC1CCCC1)C(c1ccncc1)N(Cc1ccco1)C(=O)c1ccc(-c2ccccc2)[nH]1 (stereo not given) | -8 | 1 | 9 | 18 | 56* | -18
O=C(/C=C/c1ccccc1)N1c2ccccc2Sc2ccc(C(F)(F)F)cc21 | -8 | 1 | 3 | 23 | 38 | 4
CCn1nc(C)c(CNC(=O)C2CCC(=O)N(CCc3ccc(Cl)cc3)C2)c1C (stereo not given) | -13 | -5 | 0 | 20 | 3 | -3
CCN1CCN(C(=O)N[C@@H](C(=O)N[C@@H]2C(=O)N3[C@@H]2SC(C)(C)[C@@H]3C(=O)O)c2ccccc2)C(=O)C1=O | 22 | 6 | nt | 2 | -15 | 103*
SMILES | Mdm2-MdmX inh | Beta apoptosis | Calb FLC | CSC inhib | T cruzi inh | SKKanGAS inh
Cn1c(=O)c(C(=O)NCCc2ccccc2)c(O)c2ccccc21 | -2 | -5 | 89* | 0 | 7 | 26
O=C(NCc1cccnc1)c1ccc(NC(=O)c2ccc(Br)cc2)cc1 | 32 | 140* | -9 | 85* | -51 | -1
CCOc1ccc(NCc2cccn2-c2nnc(N3CCC(C(=O)NCCCN4CC(C)CC(C)C4)CC3)s2)cc1 (stereo not given) | 47 | 6 | 1 | 7 | 42 | -3
O=C(CSc1nnc(CNC(=O)c2ccco2)o1)Nc1ccc(F)cc1 | 6 | -4 | -3 | -11 | 8 | -8
CC(C)NC(=S)NC(c1ccccc1)(c1ccccc1)c1ccccc1 | 50 | 112* | -8 | 25 | 55* | 81*
O=C(N/N=C/c1ccc([N+](=O)[O-])s1)c1ccncc1 | 30 | -52 | 3 | 9 | 56* | -3
CC1CCCCC1NC(=O)CCS(=O)(=O)c1ccc(Cl)cc1 (stereo not given) | 16 | 1 | nt | -3 | nt | nt
O=C(Nc1ccc(S(=O)(=O)NC2=NCCCCC2)cc1)c1cccs1 | -12 | -4 | nt | -16 | nt | nt
Cc1ccc(-c2nc3cccnc3s2)cc1NS(=O)(=O)c1ccc2c(c1)OCCO2 | 39 | 8 | -11 | 77* | 22 | 40
O=C(CCCN1C(=O)/C(=C/c2ccccc2Cl)SC1=S)NNC(=O)c1ccncc1 | 1 | -8 | -2 | -9 | 3 | -11
COc1cc2cnc(-c3ccccc3)c(-c3cccc(C(F)(F)F)c3)c2cc1OC | 43 | 4 | nt | 128* | nt | nt
Cc1cccc(N(CC(=O)NC2CCCC2)C(=O)c2cc3cc4cccc(C)c4nc3s2)c1C | 3 | 38 | 8 | 38 | 57* | 9
CC(OC(=O)c1cc(=O)c2cc(Cl)ccc2o1)C(=O)N1CCCC1 (stereo not given) | 15 | nt | nt | nt | nt | nt
CCCC(C)c1nnc(NC(=O)COc2ccc3c(c2)OCO3)s1 (stereo not given) | 5 | 1 | 5 | 85* | -4 | -5
O=C(NCC1COc2ccccc2O1)c1ccc(F)c(S(=O)(=O)N2CCOCC2)c1 (stereo not given) | 8 | nt | nt | nt | nt | nt
CC(C)(C)[C@@H]1CCC(=O)N(CC[C@H](Sc2ccc(Br)cc2)c2ccccc2)CC1 | 3 | 8 | nt | 108* | nt | nt
CC(C)(C)OC(=O)C[C@@H]1C/C=C\C[C@@H](CC(=O)NCCO)C(=O)NC[C@H](c2ccccc2)OC1=O | 1 | -4 | nt | 0 | nt | nt
O=C(Cc1nnc(NC(=O)c2ccccc2)s1)N/N=C/c1cccc(O)c1 | -21 | -5 | -1 | 44 | -14 | 7
O=C(NCc1ccccc1)NC(=O)c1ccccc1F | -9 | -10 | -2 | -13 | -2 | 2

Screening data as filed in PubChem BioAssay.
